{"source": "ChEMBL document CHEMBL1275434", "about": "“In vitro evaluation of CBR-2092, a novel rifamycin-quinolone hybrid antibiotic: studies of the mode of action in Staphylococcus aureus” (Antimicrob Agents Chemother, 2008)", "key": {"Staphylococcus aureus [1]": {"system": "Staphylococcus aureus", "assay": "Antimicrobial activity against rifampin-sensitive Staphylococcus aureus CB190 harboring rpoB H481N mutant gene by broth microdilution method", "format": "functional", "in_short": "(§1)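 CLSI broth microdilution MIC in cation-adjusted Mueller-Hinton (MHII) broth supplemented with 0.002% (vol/vol) polysorbate 80, included to limit compound loss to plastic surfaces.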"}, "Staphylococcus aureus [2]": {"system": "Staphylococcus aureus", "assay": "Antimicrobial activity against wild-type Staphylococcus aureus CB190 by broth microdilution method", "format": "functional", "in_short": "as §1"}, "Staphylococcus aureus [3]": {"system": "Staphylococcus aureus", "assay": "Antimicrobial activity against rifampin-sensitive Staphylococcus aureus CB190 harboring rpoB N474K mutant gene by broth microdilution method", "format": "functional", "in_short": "as §1"}, "Staphylococcus aureus [4]": {"system": "Staphylococcus aureus", "assay": "Antimicrobial activity against Staphylococcus aureus CB1421 harboring rpoB H481Y, parC S80F and gyrA S84L mutant genes selected after 0.18 ug/ml drug exposure by broth microdilution method", "format": "functional", "in_short": "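CLSI broth microdilution MIC in cation-adjusted Mueller-Hinton (MHII) broth with 0.002% (vol/vol) polysorbate 80. Single-step mutants were selected on agar […], purified by drug-free passage, their phenotype re-verified, and resistance loci sequenced.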"}, "Staphylococcus aureus [5]": {"system": "Staphylococcus aureus", "assay": "Antimicrobial activity against rifampin-sensitive Staphylococcus aureus CB190 harboring rpo BH481D mutant gene by broth microdilution method", "format": "functional", "in_short": "as §1"}, "Staphylococcus aureus [6]": {"system": "Staphylococcus aureus", "assay": "Antimicrobial activity against Staphylococcus aureus CB811 harboring quinolone-resistant gyrA S84L mutant gene by broth microdilution method", "format": "functional", "in_short": "as §1"}, "Staphylococcus aureus [7]": {"system": "Staphylococcus aureus", "assay": "Activity at Staphylococcus aureus DNA topoisomerase 4 subunit ParC S80F mutant"}, "Staphylococcus aureus [8]": {"system": "Staphylococcus aureus", "assay": "Antimicrobial activity against Staphylococcus aureus CB1952 harboring rpoB S486L, gyrA […], gyrA E88Q, gyrA G532S, parC S80F, parC E84L mutant genes selected after CBR-2092 exposure for 21 days by broth microdilution method", "format": "functional", "conditions": "CB1952, 504 h", "in_short": "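CLSI broth microdilution MIC in MHII with 0.002% polysorbate 80 against strains from 20–21 days of stepwise passage of rifamycin- and/or quinolone-resistant parents; CBR-2092 passages used MHII with 0.002% polysorbate 80.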"}, "Staphylococcus aureus [9]": {"system": "Staphylococcus aureus", "assay": "Antimicrobial activity against Staphylococcus aureus CB1881 harboring rpoB R484H mutant gene and L520 deficient gyrA gene by broth microdilution method", "format": "functional", "in_short": "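CLSI broth microdilution MIC in MHII broth with 0.002% (vol/vol) polysorbate 80. Isolates came from daily stepwise broth passage at sub-MIC drug (MHII without polysorbate 80, 10^6 CFU/ml inoculum, 20–24 h shaking at 37°C), were purified drug-free, and were sequenced at target loci.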"}, "Staphylococcus aureus [10]": {"system": "Staphylococcus aureus", "assay": "Antimicrobial activity against Staphylococcus aureus CB1416 harboring rpo BH481Y and gyrA L795S mutant genes selected after 0.1 ug/ml drug exposure by broth microdilution method"}}}
{"compound": "CO[C@H]1/C=C/O[C@@]2(C)Oc3c(C)c(O)c4c(O)c(c(/C=N/N5CCC(N(C)C6([C@@H]7CCN(c8c(F)cn9c(=O)c(C(=O)O)cc(C%10CC%10)c9c8C)C7)CC6)CC5)c(O)c4c3C2=O)NC(=O)/C(C)=C\\C=C\\[C@H](C)[C@H](O)[C@@H](C)[C@@H](O)[C@@H](C)[C@H](OC(C)=O)[C@@H]1C", "values": [{"measurement": "MIC", "setting": "Staphylococcus aureus [1]", "result": 0.25, "unit": "µg/mL"}, {"measurement": "MIC", "setting": "Staphylococcus aureus [2]", "result": 0.015, "unit": "µg/mL"}, {"measurement": "MIC", "setting": "Staphylococcus aureus [3]", "result": 0.25, "unit": "µg/mL"}, {"measurement": "MIC", "setting": "Staphylococcus aureus [4]", "result": 1, "unit": "µg/mL"}, {"measurement": "MIC", "setting": "Staphylococcus aureus [5]", "result": 0.25, "unit": "µg/mL"}, {"measurement": "MIC", "setting": "Staphylococcus aureus [6]", "result": 0.015, "unit": "µg/mL"}, {"measurement": "CC50", "setting": "Staphylococcus aureus [7]", "result": 2700, "unit": "nM"}, {"measurement": "MIC", "setting": "Staphylococcus aureus [8]", "result": 31, "unit": "µg/mL"}, {"measurement": "MIC", "setting": "Staphylococcus aureus [9]", "result": 0.5, "unit": "µg/mL"}, {"measurement": "MIC", "setting": "Staphylococcus aureus [10]", "result": 0.5, "unit": "µg/mL"}]}
